{
  "source": "ChEMBL document CHEMBL1811869",
  "about": "“Tigliane-type diterpenoid glycosides from Euphorbia fischeriana” (J Nat Prod, 2011)",
  "key": {"[1]": {"assay": "Cytotoxicity against human C8166 cells by MTT assay", "type": "cell-based", "outline": "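C8166 cell viability read by MTT method, with CC50 derived.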"}, "[2]": {"system": "Human immunodeficiency virus 1", "assay": "Antiviral activity against Human immunodeficiency virus 1 infected in human C8166 cells assessed as inhibition of virus-induced cytopathic effect", "type": "functional, organism-based", "conditions": "Human immunodeficiency virus 1, C8166", "outline": "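HIV-1 cytopathic-effect inhibition assay in C8166 cells, with EC50 derived. Zidovudine (AZT) run as the positive-control drug.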"}, "[3]": {"assay": "Therapeutic index, ratio of CC50 for C8166 cells to EC50 for Human immunodeficiency virus 1", "type": "cell-based", "conditions": "read-out: Ratio CC50/EC50"}},
  "data": [
    {"compound": "CC(=O)OCC1=C[C@H]2[C@@H]3C(C)(C)[C@]3(OC(C)=O)C[C@@H](C)[C@]2(O)[C@@H]2C=C(C)C(=O)[C@@]2(O)C1", "values": [
      {"measurement": "CC50", "setting": "[1]", "result": 110, "unit": "nM"},
      {"measurement": "EC50", "setting": "[2]", "result": 0.3, "unit": "nM"},
      {"measurement": "selectivity ratio", "setting": "[3]", "result": "> 367"}
    ]},
    {"compound": "CC(=O)O[C@@]12C[C@@H](C)[C@@]3(O)[C@@H](C=C(CO[C@@H]4O[C@H](CO)[C@@H](O)[C@H](O)[C@H]4O)C[C@]4(O)C(=O)C(C)=C[C@@H]34)[C@@H]1C2(C)C", "note": "[FISCHEROSIDES A]", "values": [
      {"measurement": "CC50", "setting": "[1]", "result": "> 360", "unit": "nM"},
      {"measurement": "EC50", "setting": "[2]", "result": 170, "unit": "nM"},
      {"measurement": "selectivity ratio", "setting": "[3]", "result": "> 2.12"}
    ]},
    {"compound": "CC(=O)O[C@@]12C[C@@H](C)[C@@]3(O)[C@@H](C=C(CO[C@@H]4O[C@H](COC(=O)c5cc(O)c(O)c(O)c5)[C@@H](O)[C@H](O)[C@H]4O)C[C@]4(O)C(=O)C(C)=C[C@@H]34)[C@@H]1C2(C)C", "note": "[FISCHEROSIDES B]", "values": [
      {"measurement": "CC50", "setting": "[1]", "result": "> 280", "unit": "nM"},
      {"measurement": "EC50", "setting": "[2]", "result": 70, "unit": "nM"},
      {"measurement": "selectivity ratio", "setting": "[3]", "result": "> 4"}
    ]},
    {"compound": "CC(=O)O[C@@]12[C@H](O)[C@@H](C)[C@@]3(O)[C@@H](C=C(CO[C@@H]4O[C@H](CO)[C@@H](O)[C@H](O)[C@H]4O)C[C@]4(O)C(=O)C(C)=C[C@@H]34)[C@@H]1C2(C)C", "note": "[FISCHEROSIDES C]", "values": [
      {"measurement": "CC50", "setting": "[1]", "result": "> 350", "unit": "nM"},
      {"measurement": "EC50", "setting": "[2]", "result": 20, "unit": "nM"},
      {"measurement": "selectivity ratio", "setting": "[3]", "result": "> 17.5"}
    ]},
    {"compound": "CC(=O)O[C@@]12C[C@@H](C)[C@@]3(O)[C@@H](C=C(CO)C[C@]4(O)C(=O)C(C)=C[C@@H]34)[C@@H]1C2(C)C", "note": "[PROSTRATIN]", "values": [
      {"measurement": "CC50", "setting": "[1]", "result": "> 510", "unit": "nM"},
      {"measurement": "EC50", "setting": "[2]", "result": 0.06, "unit": "nM"},
      {"measurement": "selectivity ratio", "setting": "[3]", "result": "> 8500"}
    ]},
    {"compound": "Cc1cn([C@H]2C[C@H](N=[N+]=[N-])[C@@H](CO)O2)c(=O)[nH]c1=O", "note": "[ZIDOVUDINE]", "values": [
      {"measurement": "CC50", "setting": "[1]", "result": 4070, "unit": "nM"},
      {"measurement": "selectivity ratio", "setting": "[3]", "result": "1.02e+06"}
    ]}
  ]
}
